Compounds with a hit are over-represented: about 4.8% of the library has one in this group of screens.
UCH37 inh – human UCH37 deubiquitinating enzyme inhibition. Q9Y5K5. purified proteasome/UCH37, Ub-AMC cleavage fluorescence. inhibition, % (no concentration beside the values). 0.33% of 330,000 active;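 active means mean inhibition over replicate wells above about 20%, limit read from the data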
Target sequence (Q9Y5K5 whole entry, looked up): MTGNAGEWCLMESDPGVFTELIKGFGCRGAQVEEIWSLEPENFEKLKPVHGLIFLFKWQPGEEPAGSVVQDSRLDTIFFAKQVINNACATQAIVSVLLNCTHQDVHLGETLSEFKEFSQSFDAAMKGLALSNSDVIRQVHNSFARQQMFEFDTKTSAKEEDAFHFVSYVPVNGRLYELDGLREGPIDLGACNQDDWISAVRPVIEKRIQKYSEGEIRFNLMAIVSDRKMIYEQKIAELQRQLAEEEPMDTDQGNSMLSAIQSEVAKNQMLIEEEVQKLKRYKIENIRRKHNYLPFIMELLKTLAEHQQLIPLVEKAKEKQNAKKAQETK
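Reagent: Ub-AMC substrate; assay system: Proteasome-associated human UCH37 deubiquitinase; controls: no-proteasome and no-compound wells; read-out: % inhibition of Ub-AMC cleavage fluorescence; timing: 30 min preincubation with enzyme, 25 min cleavage at room temperature; signal: AMC fluorescence from Ub-AMC cleavage, excitation 355 nm, emission 460 nm; buffer or medium: Tris-HCl pH 7.4 plus ovalbumin, ATP-MgCl2, DTT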
pPAFAH FP inh – inhibitors of human plasma PAF acetylhydrolase (pPAFAH); recombinant pPAFAH, FP-rhodamine probe fluorescence polarization; 1.5% of 330,000 active; AID 463082; Q13093; inhibition, % at 3.39 µM;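 active means inhibition above the mean inhibition across the screen plus 3 SD, cut at about 25% in these data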;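 further: inhibitors block binding of the rhodamine activity-based probe so polarization drops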
PAFAH1B2 FP inh – PAFAH1B2 (human) inhibition; P68402; recombinant PAFAH1B2, FP-rhodamine activity probe, fluorescence polarization; inhibition, % at 3.39 µM; 1.2% of 340,000 active; AID 492953;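 active means inhibition above the mean of all tested compounds plus 3 SD, cut at about 24% in these data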
PAFAH1B3 inh – inhibitors of human PAFAH1B3; inhibition, % at 3.39 µM; recombinant PAFAH1B3, FP-rhodamine probe, fluorescence polarization; 0.28% of 340,000 active; AID 492972; Q15102;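 active means inhibition above the screen-wide average of all tested compounds plus 3 SD, cut at about 25% in these data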
Target sequence (Q15102 whole entry, looked up): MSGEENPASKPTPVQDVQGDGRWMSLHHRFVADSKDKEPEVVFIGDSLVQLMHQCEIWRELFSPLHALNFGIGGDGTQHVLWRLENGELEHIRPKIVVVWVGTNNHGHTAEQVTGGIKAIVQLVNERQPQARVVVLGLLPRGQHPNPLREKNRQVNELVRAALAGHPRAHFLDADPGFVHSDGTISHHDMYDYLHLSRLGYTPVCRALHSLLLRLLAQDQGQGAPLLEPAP
PAFAH2 inh – PAFAH2 (human) inhibition; recombinant PAFAH2, FP-rhodamine activity probe, fluorescence polarization; inhibition, % at 3.39 µM; 0.99% of 340,000 active; AID 492956;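 active means inhibition above the mean over all tested compounds plus 3 SD, cut at about 30% in these data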;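 further: inhibitors block probe labeling of enzyme so polarization drops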
GRIN3A LBD mod – modulates the human NR3A ligand-binding domain; NR3A LBD differential scanning fluorimetry, Tm shift; 0% = protein alone, 100% = glycine-bound protein; Tm shift relative to glycine control, % at 25 µM; 2.5% of 340,000 active; AID 1259313;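 active means melting temperature shift of at least 10% of the positive control shift, at one fixed dose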
Numbers stand for hits; n = inactive; x = not tested or not shown.

SMILES	UCH37 inh	pPAFAH FP inh	PAFAH1B2 FP inh	PAFAH1B3 inh	PAFAH2 inh	GRIN3A LBD mod
O=C(CSc1nc2ccccc2n1Cc1ccc(Cl)cc1)NN=Cc1ccc(C(=O)O)cc1	n	x	x	x	x	x
Cc1cc(=O)[nH]c(SCc2ccc(Cl)cc2Cl)n1	n	n	29.2	n	n	n
COc1ccc(N=CC2=C(Nc3ccc(OC)cc3)c3c(C)nn(-c4ccccn4)c3CC2)cc1	x	54.1	x	x	x	x
COc1cccc(C(=O)/C=C/Nc2ccc(NC(C)=O)cc2)c1	n	n	n	n	n	n
CCOc1ccccc1N1CCN(Cc2cccc(OC)c2O)CC1	n	n	n	n	n	n
O=C(CON=Cc1ccccc1)N1c2ccccc2Oc2ccccc21	n	x	x	x	x	x
N#Cc1c(-c2ccncc2)c2c([nH]c1=S)CCCC2	n	n	n	n	n	n
Nc1nc(N)c(C=Nc2ccc(Br)cc2)c(Nc2ccc(Br)cc2)n1	x	n	n	n	n	50.7
Cc1ccc(/C=N/N(C)C2=NS(=O)(=O)c3ccccc32)o1	x	n	x	x	x	x
CCCCC1=CC2=CC(=O)C(C)(O)C(=O)C2=CO1 (centres undefined)	x	41.4	x	x	x	x
CCOc1ccc(S(=O)(=O)Nc2nc3ccccc3nc2Nc2ccc(N3CCOCC3)cc2)cc1	n	33	n	n	n	15
O=C(Nc1ccc(N=Nc2ccccc2)cc1)c1cccc(Cl)c1	n	n	n	n	n	26
CC(=O)c1cccc(NC(=O)CC2S/C(=N/N=Cc3cccs3)NC2=O)c1 (centres undefined)	n	x	x	x	x	x
CCCCN(CC)CCCNC(=O)c1cc2cc3ccc(OC)cc3nc2o1	n	n	n	n	n	n
CCNC(=S)N(Cc1ccc2c(c1)OCO2)C1CC(=O)N(c2ccc(F)cc2)C1=O (centres undefined)	n	n	n	n	n	n
O=C(O)COc1ccccc1C=NNC(=O)c1ccc2c(c1)OCCO2	n	x	x	x	x	x
S=c1[nH]nc(-c2cc(-c3ccco3)[nH]n2)n1-c1ccccc1Cl	n	29.2	n	n	n	n
CCNC(=S)N(Cc1cc2cccc(C)c2[nH]c1=O)C1CCCC1	n	n	n	n	n	n
Cc1ccc(CNS(=O)(=O)c2ccc3c(c2)OCCO3)cc1	n	n	27	n	n	16
N#Cc1ccc(N=c2ssnc2Cl)cc1	n	n	n	n	n	23
Cc1ccc(NC(=O)Nc2ccc3c(c2)C(=O)OC3)cc1Cl	n	n	x	x	x	23.9
CC(C)(C)c1ccc(C(=O)NCC(=O)OCC(=O)Nc2nc(-c3ccc(F)cc3)cs2)cc1	n	n	n	n	n	10.2
CN(C)c1ccc(C(CNC(=O)c2ccccc2Br)c2c[nH]c3ccccc23)cc1 (centres undefined)	n	n	n	n	n	n
COc1ccc(OC)c(NC(=O)c2ccc3c(=O)n(CCc4ccccc4)c(=S)[nH]c3c2)c1	n	n	n	n	n	14.9
Cn1c(NCc2c(O)ccc3ccccc23)nc2ccccc21	n	n	n	n	n	14
SMILES	UCH37 inh	pPAFAH FP inh	PAFAH1B2 FP inh	PAFAH1B3 inh	PAFAH2 inh	GRIN3A LBD mod
CCN(CC)c1ccc2cc(-c3nnc(-c4ccccc4)o3)c(=O)oc2c1	n	n	n	n	n	32
C=CCOc1ccc(C=NN2C(=O)C(CC(=O)Nc3ccc(F)cc3F)SC2=NC)cc1 (centres undefined)	n	x	x	x	x	x
Nc1nonc1-c1nc2ccccc2n1CC(=O)NN=Cc1ccc(-c2ccc(Cl)cc2)o1	n	x	x	x	x	x
COc1cccc(C=Nn2c(COc3ccccc3)n[nH]c2=S)c1OC	n	x	x	x	x	x
CCOc1ccc(C=NO)cc1	n	x	x	x	x	x
O=C(COc1cccc2cccnc12)NN=Cc1cccn1-c1ccc(F)cc1	n	x	x	x	x	x
COc1cc2oc(=O)cc(-c3cccc(-c4ccc(C(F)(F)F)cc4)c3)c2c(OC)c1OC	n	n	n	n	n	17
Cc1ccc(Nc2ncnc3ccccc23)cc1	n	n	n	n	n	n
CON=C(CS(=O)Cc1ccc(Cl)cc1)c1ccc(Cl)cc1 (centres undefined)	n	x	x	x	x	x
COc1cc2c(cc1NC(=O)c1cccc(S(=O)(=O)N(C)C)c1)oc1ccccc12	n	n	n	n	n	13.9
CC1=NNC(=O)C1CC(=O)NN=Cc1sccc1C (centres undefined)	n	x	x	x	x	x
CC[C@@H]1C=C(C(=O)O)[C@H](c2ccc3c(c2)OCO3)N1S(=O)(=O)c1ccc(C)cc1	n	n	n	n	n	n
CN(/N=C/c1ccc(Br)o1)C1=NS(=O)(=O)c2ccccc21	x	n	n	n	n	16.2
CC1=NN(c2nc(-c3ccc(C)cc3)cs2)C(=O)C1N=Nc1ccccc1O (centres undefined)	n	n	x	x	x	10.6
CC(Oc1ccc(Cl)cc1Cl)C(=O)NN=C1CCCc2ccccc21 (centres undefined)	n	x	x	x	x	x
O=C(NN=C/C=C/c1ccccc1)c1ccc(Br)cc1	n	x	x	x	x	x
COc1cc(/C=C2\COC/C(=C\c3ccc(O)c(OC)c3)C2=O)ccc1O	n	n	n	n	n	26
O=C(CSc1nnc2c(n1)[nH]c1ccc(F)cc12)NCc1ccc(F)cc1	n	n	n	n	n	10.1
CC(C)OC(=O)NCCOC(=O)Nc1ccccc1Cl	n	n	n	n	n	n
O=C(N/N=C/c1ccc(Br)cc1)c1ccc(Br)o1	x	n	n	n	n	19
Cc1c(C(=O)O)cccc1-n1c(C)cc(/C=C(/C#N)C(=O)NCc2ccccc2)c1C	n	29.5	x	x	x	n
Oc1ccc2ccccc2c1CNc1ccc(Br)cn1	n	n	n	n	n	25
Cc1ccccc1NC(=S)C1=C(O)c2sccc2N(C)S1(=O)=O	23	n	n	n	n	n

Screening results (PubChem)
